Laboratory results as given in ChEMBL document CHEMBL1828598, “Discovery of gemfibrozil analogues that activate PPARα and enhance the expression of gene CPT1A involved in fatty acids catabolism” (Eur J Med Chem, 2011).
Active and inactive are the calls of the source. The rule behind the calls is not given here.

Key:
[1] = molecular target: T1, Peroxisome proliferator-activated receptor alpha (Homo sapiens, UniProt Q07869); assay: Agonist activity at Gal4-fused PPARalpha expressed in HEK293 cells after 18 hrs by dual luciferase reporter gene assay; assay type: functional, cell-based
T1 sequence (Q07869 whole entry): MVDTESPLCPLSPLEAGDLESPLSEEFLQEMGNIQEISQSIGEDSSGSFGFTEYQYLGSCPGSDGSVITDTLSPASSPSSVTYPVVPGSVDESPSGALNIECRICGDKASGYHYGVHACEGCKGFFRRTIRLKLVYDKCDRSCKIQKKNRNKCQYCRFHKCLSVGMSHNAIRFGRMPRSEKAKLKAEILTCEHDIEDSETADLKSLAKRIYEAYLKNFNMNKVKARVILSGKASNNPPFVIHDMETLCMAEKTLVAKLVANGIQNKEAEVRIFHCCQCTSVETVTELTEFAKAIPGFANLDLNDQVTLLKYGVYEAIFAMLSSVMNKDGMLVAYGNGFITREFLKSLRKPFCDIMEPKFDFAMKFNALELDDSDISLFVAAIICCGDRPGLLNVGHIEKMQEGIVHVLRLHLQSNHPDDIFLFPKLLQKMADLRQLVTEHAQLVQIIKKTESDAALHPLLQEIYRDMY
How it was run: (§1)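 HEK293 cells were grown in DMEM with 10% FCS, penicillin/streptomycin, sodium pyruvate and nonessential amino acids at 37 °C, 5% CO2. The next day they were transfected in serum-free medium by calcium phosphate with GAL4-PPARα LBD (30 ng), firefly luciferase reporter (50 ng), renilla normalization vector (20 ng) and carrier DNA. Ligands were added 8 h later for 18 h. Efficacy is given as % of maximal gemfibrozil fold induction, from at least three separate experiments.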

[2] = molecular target: T2, Peroxisome proliferator-activated receptor alpha (Homo sapiens) (UniProt Q07869); assay: Agonist activity at Gal4-fused PPARalpha expressed in HEK293 cells after 18 hrs by dual luciferase reporter gene assay relative to gemfibrozil; assay type: functional, cell-based; how it was run: as §1
T2 sequence (whole entry): T1 sequence (Q07869 whole entry)

HEK293 = assay: Selectivity ratio of EC50 for Gal4-fused PPARalpha expressed in HEK293 cells to EC50 for Gal4-fused PPARgamma expressed in HEK293 cells; assay type: cell-based
[3] = molecular target: T2, Peroxisome proliferator-activated receptor alpha (Homo sapiens); assay: Agonist activity at PPARalpha in human HepG2 cells assessed as upregulation of CPT1a mRNA expression at 100 uM after 24 hrs by quantitative RT-PCR analysis relative to gemfibrozil; assay type: functional, cell-based
How it was run: (§2)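 HepG2 cells were kept in DMEM with 10% FCS and 1% penicillin/streptomycin and seeded at 5 × 10⁵ cells/well the day before. They were treated 24 h with ligands in DMSO diluted in growth medium, and vehicle-only cells served as controls. Total RNA was taken with TRIzol and DNase-treated. CPT1A mRNA was measured by RT-qPCR against cyclophilin and normalized to vehicle-treated cells. Data are mean ± SEM of four independent determinations run in duplicate.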

[4] = molecular target: T2, Peroxisome proliferator-activated receptor alpha (Homo sapiens); assay: Agonist activity at PPARalpha in human HepG2 cells assessed as upregulation of CPT1a mRNA expression after 24 hrs by quantitative RT-PCR analysis; assay type: functional, cell-based; how it was run: as §2
[5] = molecular target: T2, Peroxisome proliferator-activated receptor alpha (Homo sapiens); assay: Agonist activity at PPARalpha in human HepG2 cells assessed as upregulation of CPT1a mRNA expression at 10 uM after 24 hrs by quantitative RT-PCR analysis relative to gemfibrozil; assay type: functional, cell-based; how it was run: as §2
[6] = molecular target: T2, Peroxisome proliferator-activated receptor alpha (Homo sapiens); assay: Agonist activity at PPARalpha in human HepG2 cells assessed as upregulation of CPT1a mRNA expression at 0.1 to 100 uM after 24 hrs by quantitative RT-PCR analysis; assay type: functional, cell-based; how it was run: as §2

Compound | EC50 ([1]; read-out: EC50) | Efficacy [2] | fold change (FC) [3] | Activity [4] | fold change (FC) [5] | Activity [6] | EC50 ([1]; hek293) | Ratio EC50 (HEK293)
CC(C)(CCCOc1ccc(C(=O)/C=C/c2ccccc2)cc1)C(=O)O | 61.5 µM | 165% | – | – | – | – | – | 2.1
CC(C)(CCCOc1ccc(/N=N/c2ccccc2)cc1)C(=O)O | 43.7 µM | 76% | – | – | – | – | – | 0.8
CC(C)(CCCOc1ccc(/C=C/c2ccccc2)cc1)C(=O)O | 1 µM | 223% | 6 | Dose-dependent effect | 2 | – | – | 1.4
Cc1ccc(C)c(OCCCC(C)(C)C(=O)O)c1 [GEMFIBROZIL] | 59 µM | – | – | – | – | Active | – | 0.7
O=C(O)CCCCOc1ccc(/N=N/c2ccccc2)cc1 | – | – | – | – | – | – | Not Active | –
O=C(O)CCCCOc1ccc(/C=C/c2ccccc2)cc1 | 18.8 µM | 206% | – | – | – | – | – | 1.1
CC(C)(CCCOc1ccc(Oc2ccccc2)cc1)C(=O)O | 9.1 µM | 118% | – | – | – | – | – | 1.4
C=CCc1ccc(OCCCCC(=O)O)c(OC)c1 | 11.3 µM | 94% | – | – | – | inactive | – | 0.8
CC(C)(CCCOc1ccc(C(=O)c2ccccc2)cc1)C(=O)O | 9.3 µM | 82% | – | – | – | – | – | 0.9
C=CCc1ccc(OCCCC(C)(C)C(=O)O)c(OC)c1 | 6.6 µM | 117% | – | – | – | inactive | – | 1
O=C(O)CCCCOc1ccc(Oc2ccccc2)cc1 | – | – | – | – | – | – | Not Active | –

Now from value to compound, other results behind:

EC50 ([1]; read-out: EC50) | Efficacy [2] | fold change (FC) [3] | Activity [4] | fold change (FC) [5] | Activity [6] | EC50 ([1]; hek293) | Compound | Ratio EC50 (HEK293)
– | – | – | – | – | – | Not Active | CC(=O)c1ccc(OCCCC(C)(C)C(=O)O)cc1 | –
27.1 µM | 123% | – | – | – | – | – | O=C(O)CCCCOc1ccc(C(=O)c2ccccc2)cc1 | 1
9.3 µM | 106% | – | – | – | inactive | – | O=C(O)CCCCOc1ccc(NC(=O)Nc2ccccc2)cc1 | 1.3
– | – | – | – | – | – | Not Active | CC(=O)c1ccc(OCCCCC(=O)O)cc1 | –
109 µM | 235% | – | – | – | – | – | O=C(O)CCCCOc1ccc(C(=O)/C=C/c2ccccc2)cc1 | 3
